In assay [1] the target is T1, Urotensin-2 receptor (Rattus norvegicus) (UniProt P49684).
T1 sequence (whole entry): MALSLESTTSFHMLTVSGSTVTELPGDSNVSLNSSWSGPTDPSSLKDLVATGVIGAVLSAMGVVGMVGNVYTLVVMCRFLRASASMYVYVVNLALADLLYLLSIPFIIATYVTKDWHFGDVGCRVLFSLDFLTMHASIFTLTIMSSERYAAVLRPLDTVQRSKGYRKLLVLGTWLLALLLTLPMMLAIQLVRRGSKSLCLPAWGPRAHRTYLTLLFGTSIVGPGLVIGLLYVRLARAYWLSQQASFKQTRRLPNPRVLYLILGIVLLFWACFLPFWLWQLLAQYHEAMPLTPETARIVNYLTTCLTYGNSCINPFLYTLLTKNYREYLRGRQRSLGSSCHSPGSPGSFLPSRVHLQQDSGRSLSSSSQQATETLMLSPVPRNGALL
The assay is described as follows: Partial agonist activity at UT2 receptor in Sprague-Dawley rat thoracic aorta ring assessed as induction of aortic contractions at 10 to 100 uM relative to KCl. Format: tissue-based. The procedure, abridged: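 Peptides applied alone to rat aortic rings to test for induced contraction. Response expressed as percent of KCl-induced contraction.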

The target of assay [2] is T1, Urotensin-2 receptor (Rattus norvegicus). Briefly: Antagonist activity at UT2 receptor in Sprague-Dawley rat thoracic aorta ring assessed as Emax for URP-induced aortic contractions at 10^-5M relative to KCl. Format: tissue-based. In outline: (§1)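 Rat aortic rings pre-exposed to test peptide at 10^-5 M, then given cumulative increasing concentrations (10^-11 to 10^-6 M) of hUII or URP. Contraction measured to give pEC50 and Emax, expressed relative to KCl-induced contraction. Mean ± SEM; unpaired Student's t test against hUII or URP alone.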

For assay [3] the target is unchanged. The assay is described as follows: Antagonist activity at UT2 receptor in Sprague-Dawley rat thoracic aorta ring assessed as Emax for hU2-induced aortic contractions at 10^-5M relative to KCl. Format: tissue-based. The procedure, abridged: as §1
Assay [4] addresses T2, Urotensin-2 receptor (Homo sapiens) (UniProt Q9UKP6).
T2 sequence (whole entry): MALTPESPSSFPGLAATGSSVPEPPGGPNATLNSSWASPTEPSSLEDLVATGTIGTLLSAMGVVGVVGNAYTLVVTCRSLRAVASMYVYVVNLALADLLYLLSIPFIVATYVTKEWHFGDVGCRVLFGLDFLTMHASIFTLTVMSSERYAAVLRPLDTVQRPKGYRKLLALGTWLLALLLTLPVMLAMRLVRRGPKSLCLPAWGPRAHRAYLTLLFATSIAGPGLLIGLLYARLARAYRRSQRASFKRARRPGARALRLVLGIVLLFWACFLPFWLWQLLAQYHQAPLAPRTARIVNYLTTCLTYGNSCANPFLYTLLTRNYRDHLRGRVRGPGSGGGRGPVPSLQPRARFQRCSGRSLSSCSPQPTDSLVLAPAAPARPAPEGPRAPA
The assay is described as follows: Displacement of [125I]-hU2 from human UT2 receptor expressed in CHO cells at 10^-5 M after 90 mins by gamma counter assay. It counts as cell-based. (In a radioligand displacement assay an active substance lowers the binding of a labelled ligand.)

Assay [5] addresses T3, Urotensin-2 receptor (Homo sapiens, UniProt Q9UKP6).
T3 sequence (Q9UKP6 whole entry): T2 sequence (whole entry)
Briefly: Displacement of [125I]-hU2 from human UT2 receptor expressed in CHO cells after 90 mins by gamma counter assay. Format: cell-based. In outline:
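CHO cells overexpressing human UT receptor incubated with test peptide. Displacement of 125I-hUII from UT measured. At least three independent experiments, each determination in triplicate; mean ± S.E.M.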

These results are taken from ChEMBL document CHEMBL3822356, “Urotensin II((4-11)) Azasulfuryl Peptides: Synthesis and Biological Activity” (J Med Chem, 2016).

Active and inactive are the calls of the source. The calls are words filed in the database; no cut-off is given here. Where a SMILES comes first, the peptide text is derived from it.

Regarding `CC(C)[C@H](NC(=O)[C@@H]1CSSC[C@H](NC(=O)[C@H](C)N)C(=O)N[C@@H](Cc2ccccc2)C(=O)N[C@@H](Cc2c[nH]c3ccccc23)C(=O)N[C@@H](CCCCN)C(=O)N[C@@H](Cc2ccc(O)cc2)C(=O)N1)C(=O)O`, the outcome in assay [1] was Active.
A word on the Emax: it is the greatest response seen or fitted, relative to the assay's reference. In general, inhibition refers to how much of the control response was suppressed. Usually IC50 stands for the concentration at which inhibition is half-maximal. Read a low IC50 as greater potency in that assay. Regarding `CC(C)[C@H](NC(=O)[C@@H]1CSSC[C@H](NC(=O)[C@@H](N)CC(=O)O)C(=O)N[C@@H](Cc2ccccc2)C(=O)N[C@@H](Cc2c[nH]c3ccccc23)C(=O)NN(CCCCN)S(=O)(=O)N[C@@H](Cc2ccc(O)cc2)C(=O)N1)C(=O)O` (HELM PEPTIDE1{D.C.F.W.[NCCCCN(N[*:1])S(=O)(=O)N[C@@H](Cc1ccc(O)cc1)C(=O)[*:2]].C.V}$PEPTIDE1,PEPTIDE1,2:R3-6:R3$$$V2.0), the values for the Emax in assay [2] and in assay [3] were 110% and 83%, respectively. Further, in assay [1], the outcome was inactive. The same molecule showed an inhibition in assay [4] of 40%. For the same molecule, the IC50 in assay [5] is above 1000 nM.
With `CC(C)[C@H](NC(=O)[C@@H]1CSSC[C@H](NC(=O)[C@H](CC(=O)O)NC(=O)[C@@H]2CCCN2C(=O)[C@@H](NC(=O)[C@@H](N)CCC(=O)O)[C@@H](C)O)C(=O)N[C@@H](Cc2ccccc2)C(=O)N[C@@H](Cc2c[nH]c3ccccc23)C(=O)N[C@@H](CCCCN)C(=O)N[C@@H](Cc2ccc(O)cc2)C(=O)N1)C(=O)O`, the result in assay [1] was Active.
As to `CC(C)[C@H](NC(=O)[C@@H]1CSSC[C@H](NC(=O)[C@@H](N)CC(=O)O)C(=O)N[C@@H](Cc2ccccc2)C(=O)NN(Cc2ccc(-c3ccccc3)cc2)S(=O)(=O)N[C@@H](CCCCN)C(=O)N[C@@H](Cc2ccc(O)cc2)C(=O)N1)C(=O)O`, the results for the maximal response (Emax) in assay [2] and in assay [3] were 69% and 51%, respectively. The Efficacy in assay [1] is 3%. In assay [4], this molecule showed an inhibition of 40%. This molecule returned an IC50 in assay [5] above 1000 nM.
In the case of `CC(C)[C@H](NC(=O)[C@@H]1CSSC[C@H](NC(=O)[C@@H](N)CC(=O)O)C(=O)N[C@@H](Cc2ccccc2)C(=O)N[C@@H](Cc2c[nH]c3ccccc23)C(=O)NN(CCCCN(C)C)S(=O)(=O)N[C@@H](Cc2ccc(O)cc2)C(=O)N1)C(=O)O` (HELM PEPTIDE1{D.C.F.W.[CN(C)CCCCN(N[*:1])S(=O)(=O)N[C@@H](Cc1ccc(O)cc1)C(=O)[*:2]].C.V}$PEPTIDE1,PEPTIDE1,2:R3-6:R3$$$V2.0), the values for the maximum response (Emax) in assay [2] and in assay [3] were 110% and 83%, respectively. For the same molecule, the outcome in assay [1] was inactive. Moreover, the inhibition in assay [4] worked out at 40%. The concentration for half-maximal inhibition (IC50) in assay [5] was above 1000 nM.
On to `CC(C)[C@H](NC(=O)[C@@H]1CSSC[C@H](NC(=O)[C@@H](N)CC(=O)O)C(=O)N[C@@H](Cc2ccccc2)C(=O)NN(Cc2cccc3ccccc23)S(=O)(=O)N[C@@H](CCCCN)C(=O)N[C@@H](Cc2ccc(O)cc2)C(=O)N1)C(=O)O`, for which the figures for the Emax in assay [2] and in assay [3] were 38% and 29%, respectively. In assay [1], the Efficacy is 3%. In assay [4], this molecule returned an inhibition of 40%. The molecule further showed a half-inhibitory concentration (IC50) in assay [5] above 1000 nM.
The corresponding values for `CC(C)[C@H](NC(=O)[C@@H]1CSSC[C@H](NC(=O)[C@@H](N)CC(=O)O)C(=O)N[C@@H](Cc2ccccc2)C(=O)NN(Cc2ccc3ccccc3c2)S(=O)(=O)N[C@@H](CCCCN)C(=O)N[C@@H](Cc2ccc(O)cc2)C(=O)N1)C(=O)O` are 105%, 65%, 3%, 40% and above 1000 nM.
The matching figures for `CC(C)[C@H](NC(=O)[C@@H]1CSSC[C@H](NC(=O)[C@@H](N)CC(=O)O)C(=O)N[C@@H](Cc2ccccc2)C(=O)NN(Cc2ccccc2)S(=O)(=O)N[C@@H](CCCCN)C(=O)N[C@@H](Cc2ccc(O)cc2)C(=O)N1)C(=O)O` (HELM PEPTIDE1{D.C.F.[NCCCC[C@H](NS(=O)(=O)N(Cc1ccccc1)N[*:1])C(=O)[*:2]].Y.C.V}$PEPTIDE1,PEPTIDE1,2:R3-6:R3$$$V2.0): 101%, 87%, 3%, 40% and above 1000 nM.
